According to PMC4216208 (Journal of Medicinal Chemistry, 2014):
Entries after “also recorded” stand apart in the source; their conditions may differ.

Columns and labels:
[1] = test system: HEK 293T/17 cells; experiment: Mitochondrial-uncoupling assay; format: cell-based, human; conditions: 50 μM compound, TMRE staining
Outline: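 HEK 293T/17 cells were trypsinised and suspended at 1−2 × 10^6 cells/mL in DMEM with 10% FBS, then given test compound (50 μM) or DMSO for 30 min at 37 °C. TMRE (~450 nM final) was added for 30 min in the dark at 37 °C. Cells were washed twice in 0.2% BSA/PBS, resuspended, and read by plate fluorescence (em 575 nm). Unstained and DMSO controls were included; mean ± sd, n = 3.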

[2] = molecular target: T1, BmCHT1 (Brugia malayi, UniProt P29030); experiment: Chitinase activity assay, Brugia malayi chitinase; format: biochemical; conditions: 10 μM final concentration
T1 sequence (P29030 23-504): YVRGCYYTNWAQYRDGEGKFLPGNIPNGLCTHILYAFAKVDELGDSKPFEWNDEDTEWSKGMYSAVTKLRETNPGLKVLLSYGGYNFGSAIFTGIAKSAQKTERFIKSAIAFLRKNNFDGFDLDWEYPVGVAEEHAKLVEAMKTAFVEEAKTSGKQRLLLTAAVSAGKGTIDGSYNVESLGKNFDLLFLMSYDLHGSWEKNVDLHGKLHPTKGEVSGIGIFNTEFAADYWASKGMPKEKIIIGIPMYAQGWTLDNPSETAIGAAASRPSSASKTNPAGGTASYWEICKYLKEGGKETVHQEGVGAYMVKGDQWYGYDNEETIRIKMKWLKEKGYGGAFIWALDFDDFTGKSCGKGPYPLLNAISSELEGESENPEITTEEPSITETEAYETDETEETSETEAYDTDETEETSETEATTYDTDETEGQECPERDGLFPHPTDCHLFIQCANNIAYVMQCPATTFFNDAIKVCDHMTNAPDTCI

[3] = test system: EhCHT1; experiment: Chitinase activity assay, Entamoeba histolytica chitinase; format: biochemical; conditions: 10 μM final concentration
[4] = test system: O. volvulus L3 larvae; experiment: O. volvulus L3 molting inhibition; format: cell-based, Onchocerca volvulus; conditions: for inhibition at 1 µM: Onchocerca volvulus, read-out: inhibition of O. volvulus L3 molting
[5] = test system: HEK 293T/17 cells; experiment: Cell viability assay; format: cell-based, human; conditions: 1 and 10 μM, 24 h, MTS assay
Outline: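 HEK 293T/17 cells (2 × 10^4) plated and held 24 h at 37 °C, then exposed to test compound at 1 and 10 μM final. Viability was read by MTS at 0.5 and 24 h after treatment.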

[6] = test system: C. elegans; experiment: Bioaccumulation in C. elegans; format: in vitro ADME, Caenorhabditis elegans; conditions: for accumulation in C. elegans (in words): late-stage L4 worms, 10 μM (2 nmol/mg worm), 6 h, LC-MS of homogenates; for worm concentration as share of the dose: at 6 h, dose 2 nmol/mg worm
Outline: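 Synchronised C. elegans grown to late L4 on E. coli OP50 at 25 °C for 40 h, water-washed, and suspended in M9 at ~5−10 worms/μL. Dosed at 10 μM final (~2 nmol/mg worm) from DMSO stock, 6 or 12 h at rt. Washed in 0.1% SDS then water, frozen, lyophilised, weighed, extracted into cold MeOH/MeCN with internal standard. Quantified by LC-ESI-MS against blank-worm calibration; mean ± sd, n = 3.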

[7] = molecular target: T2, PfCHT1 (Plasmodium falciparum, UniProt Q8I4R4); experiment: Chitinase activity assay, Plasmodium falciparum chitinase; format: biochemical; conditions: 10 μM final concentration
T2 sequence (Q8I4R4 29-378): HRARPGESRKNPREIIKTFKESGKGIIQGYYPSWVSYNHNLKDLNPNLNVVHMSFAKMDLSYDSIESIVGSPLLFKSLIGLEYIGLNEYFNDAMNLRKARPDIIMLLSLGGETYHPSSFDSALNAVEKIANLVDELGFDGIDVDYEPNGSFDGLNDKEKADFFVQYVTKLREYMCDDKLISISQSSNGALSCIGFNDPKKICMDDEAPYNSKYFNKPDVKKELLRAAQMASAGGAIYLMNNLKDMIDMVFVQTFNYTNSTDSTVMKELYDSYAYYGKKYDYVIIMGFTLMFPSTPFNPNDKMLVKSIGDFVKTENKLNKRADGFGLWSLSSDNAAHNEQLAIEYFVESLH

[8] = molecular target: T3, OvCHT1 (Onchocerca volvulus, UniProt Q25615); experiment: O. volvulus chitinase; format: biochemical; conditions: for inhibition of OvCHT1 at single concentration: 10 μM final concentration, relative to control (0.5% DMSO in water)
T3 sequence (Q25615 22-497): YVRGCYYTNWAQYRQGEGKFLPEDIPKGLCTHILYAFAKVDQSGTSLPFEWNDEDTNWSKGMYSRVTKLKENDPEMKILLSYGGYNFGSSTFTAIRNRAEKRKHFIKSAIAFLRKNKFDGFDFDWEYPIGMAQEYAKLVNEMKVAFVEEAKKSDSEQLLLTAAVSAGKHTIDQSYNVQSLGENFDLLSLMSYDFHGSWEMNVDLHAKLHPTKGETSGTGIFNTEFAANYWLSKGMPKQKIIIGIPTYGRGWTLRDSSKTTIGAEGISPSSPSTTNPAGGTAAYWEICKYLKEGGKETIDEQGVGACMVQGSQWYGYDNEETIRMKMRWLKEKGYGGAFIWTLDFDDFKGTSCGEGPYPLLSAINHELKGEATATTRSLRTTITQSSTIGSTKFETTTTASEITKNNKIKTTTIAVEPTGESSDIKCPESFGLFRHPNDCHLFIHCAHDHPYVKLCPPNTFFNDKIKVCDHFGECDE

[9] = 10 μM, 24 h preincubation, molting assessed day 6

Row | inhibition of BmCHT1 at single concentration [2] | inhibition of EhCHT1 at single concentration [3] | accumulation in C. elegans (in words) [6] | inhibition of PfCHT1 at single concentration [7] | inhibition of OvCHT1 at single concentration [8] | Structure (SMILES) | mitochondrial-uncoupling (protonophoric) activity [1] | effect on O. volvulus L3 molting [4, 9] | other results
1 |  |  |  |  |  | O=C(Nc1ccc(Oc2ccccc2)cc1)c1cc(I)cc(I)c1O [Compound 3a, 2-Hydroxy-3,5-diiodo-N-(4-phenoxyphenyl)benzamide] | mitochondrial-uncoupling activity |  | 
2 | sparing | sparing | accumulated in C. elegans | sparing | complete inhibition | O=C(Nc1ccc(Oc2ccc(Cl)cc2)cc1)c1cc(I)cc(I)c1O [Compound 3h, N-(4-(4-Chlorophenoxy)phenyl)-2-hydroxy-3,5-diiodobenzamide] | mitochondrial-uncoupling activity | completely abolished molting | inhibition at 1 µM [4]: ≤ 84%; effect on cell viability of HEK 293T/17 cells [5]: no considerable effect on cell viability
3 |  |  |  |  |  | COc1c(I)cc(I)cc1C(=O)N(C)c1ccc(Oc2ccccc2)cc1 [Compound 3d, 3,5-Diiodo-2-methoxy-N-methyl-N-(4-phenoxyphenyl)benzamide] | loss of uncoupling activity |  | 
4 |  |  |  |  |  | COc1c(I)cc(I)cc1C(=O)Nc1ccc(Oc2ccccc2)cc1 [Compound 3b, 3,5-Diiodo-2-methoxy-N-(4-phenoxyphenyl)benzamide] | loss of uncoupling activity |  | 
5 |  |  | accumulated in C. elegans |  |  | COc1c(I)cc(I)cc1C(=O)Nc1ccc2ccccc2c1 [Compound 4b, 3,5-Diiodo-2-methoxy-N-(naphthalen-2-yl)benzamide] | loss of uncoupling activity; also recorded: devoid of protonophoric activity | inhibited molting | effect on O. volvulus L3 molting ([4]; 1 μM): did not show any impact on molting; worm concentration as share of the dose [6]: less than 50%
6 | sparing | sparing | accumulated in C. elegans | sparing | complete inhibition | COc1c(I)cc(I)cc1C(=O)Nc1ccc(Oc2ccc(Cl)cc2)cc1 [Compound 3i, N-(4-(4-Chlorophenoxy)phenyl)-3,5-diiodo-2-methoxybenzamide] | loss of uncoupling activity; also recorded: devoid of protonophoric activity | only marginal inhibition | effect on O. volvulus L3 molting ([4]; 100 μM): completely hindered L3 molting
7 |  |  |  |  |  | O=C(Nc1ccc(Oc2ccccc2)cc1)c1cc(I)cc(I)c1 [Compound 3e, 3,5-Diiodo-N-(4-phenoxyphenyl)benzamide] | loss of uncoupling activity |  | 
8 | sparing | sparing | accumulated in C. elegans | sparing | complete inhibition | O=C(Nc1ccc(-c2ccc(Cl)cc2)cc1)c1cc(I)cc(I)c1O [Compound 5c, N-(4′-Chloro-[1,1′-biphenyl]-4-yl)-2-hydroxy-3,5-diiodobenzamide] |  |  | 
9 | sparing | sparing | accumulated in C. elegans | sparing | complete inhibition | O=C(Nc1ccc(-c2ccccc2)cc1)c1cc(I)cc(I)c1O [Compound 5a, N-([1,1′-Biphenyl]-4-yl)-2-hydroxy-3,5-diiodobenzamide] |  |  | 
10 |  |  | accumulated in C. elegans |  |  | O=C(Nc1ccc2ccccc2c1)c1cc(I)cc(I)c1O [Compound 4a, 2-Hydroxy-3,5-diiodo-N-(naphthalen-2-yl)benzamide] | mitochondrial-uncoupling activity | completely abolished molting | inhibition at 1 µM [4]: ≤ 84%; effect on cell viability of HEK 293T/17 cells [5]: no considerable effect on cell viability; worm concentration as share of the dose [6]: less than 50%
11 |  |  |  |  |  | COc1c(I)cc(I)cc1C(=O)O [Compound 6b, 3,5-Diiodo-2-methoxybenzoic Acid] | neither an OvCHT1 inhibitor nor a protonophore | no inhibition on molting | OvCHT1 inhibitor or not (in words) [8]: neither an OvCHT1 inhibitor nor a protonophore
12 | sparing | sparing | accumulated in C. elegans | sparing | complete inhibition | O=C(Nc1ccc(Oc2ccc(Cl)cc2)cc1)c1cc(I)cc(I)c1 [Compound 3j, N-(4-(4-Chlorophenoxy)phenyl)-3,5-diiodobenzamide] | loss of uncoupling activity; also recorded: devoid of protonophoric activity |  | 
13 |  |  |  |  |  | CN(C(=O)c1cc(I)cc(I)c1O)c1ccc(Oc2ccccc2)cc1 [Compound 3c, 2-Hydroxy-3,5-diiodo-N-methyl-N-(4-phenoxyphenyl)benzamide] | eradicated protonophoric activity |  | 
14 |  |  |  |  |  | O=C(Nc1ccc2ccccc2c1)c1cc(I)cc(I)c1 [Compound 4c, 3,5-Diiodo-N-(naphthalen-2-yl)benzamide] | loss of uncoupling activity |  | 

Row | Structure (SMILES) | inhibition of BmCHT1 at single concentration [2] | inhibition of EhCHT1 at single concentration [3] | accumulation in C. elegans (in words) [6] | inhibition of PfCHT1 at single concentration [7] | inhibition of OvCHT1 at single concentration [8] | mitochondrial-uncoupling (protonophoric) activity [1] | effect on O. volvulus L3 molting [4, 9] | other results
15 | O=C(Nc1ccc(Oc2ccc(Cl)cc2)c(Cl)c1)c1cc(I)cc(I)c1O [Compound 3m, rafoxanide, reference compound] | sparing | sparing | accumulated in C. elegans | sparing | complete inhibition | good mitochondrial-uncoupling activity | completely abolished molting | inhibition of O. volvulus L3 molting ([4]; 1 μM, 24 h preincubation, molting assessed day 6): up to 84%; effect on cell viability of HEK 293T/17 cells [5]: no considerable effect on cell viability; worm level as share of the initial dose ([6]; at 6 and 12 h, initial dose 2 nmol/mg worm): > 75%
16 | N#CC(C#N)=NNc1cccc(Cl)c1 [CCCP, carbonyl cyanide m-chlorophenyl hydrazone, reference compound] |  |  | accumulated in C. elegans |  |  | a protonophore only | fully inhibited the molting | effect on O. volvulus L3 molting ([4]; 1 μM): did not show any impact on molting
